# Results from ChEMBL document CHEMBL1130338, “(E)- and (Z)-7-arylidenenaltrexones: synthesis and opioid receptor radioligand displacement assays” (J Med Chem, 1997).
# What was measured:
# [1] = target: Mu-type opioid receptor (Cavia porcellus, UniProt P97266); test: Binding affinity was determined in a crude membrane preparation from guinea pig brain by displacement of [3H]DAMGO from Opioid receptor mu 1; type: cell membranes
# Method in brief: (§1)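 Guinea pig brain (less cerebellum) homogenized in 0.05 M Tris pH 7.4, pelleted at 25000g (4 °C, 20 min), stored in 0.32 M sucrose at –70 °C. Diluted 1:60, giving 0.8–1.5 mg protein/mL. Radioligands at 1.0 nM ([3H]DAMGO μ, [3H]DPDPE δ, [3H]U69,593 κ). Test ligand in duplicate at nine concentrations, 1.0–1000 nM. Nonspecific binding with 10 μM naloxone. Incubated 60 min at 25 °C, then filtered and counted. Ki from IC50 via Cheng–Prusoff using KD measured in this homogenate.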
# [2] = target: Kappa-type opioid receptor (Cavia porcellus, UniProt P41144); test: Binding affinity was determined in a crude membrane preparation from guinea pig brain by displacement of [3H]U-69593 from Opioid receptor kappa 1; type: cell membranes; method in brief: as §1
# Sequence of Kappa-type opioid receptor (P41144 whole entry): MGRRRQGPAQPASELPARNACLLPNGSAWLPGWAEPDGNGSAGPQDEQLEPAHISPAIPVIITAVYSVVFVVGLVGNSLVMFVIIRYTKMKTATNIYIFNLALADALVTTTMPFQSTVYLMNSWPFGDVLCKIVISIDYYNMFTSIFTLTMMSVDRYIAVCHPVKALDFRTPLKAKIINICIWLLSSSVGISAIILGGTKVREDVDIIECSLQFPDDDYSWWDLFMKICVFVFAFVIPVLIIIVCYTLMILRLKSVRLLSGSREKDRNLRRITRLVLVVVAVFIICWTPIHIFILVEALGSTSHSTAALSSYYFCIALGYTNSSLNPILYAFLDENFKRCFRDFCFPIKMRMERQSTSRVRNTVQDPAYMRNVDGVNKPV
# [3] = target: Opioid receptors; mu & delta (UniProt P41143+P35372); test: Selectivity ratio measured in terms of delta opioid receptor to the mu opioid receptor; type: protein assay; conditions: Cavia porcellus
# Sequence of Opioid receptors; mu & delta (P35372 whole entry, looked up): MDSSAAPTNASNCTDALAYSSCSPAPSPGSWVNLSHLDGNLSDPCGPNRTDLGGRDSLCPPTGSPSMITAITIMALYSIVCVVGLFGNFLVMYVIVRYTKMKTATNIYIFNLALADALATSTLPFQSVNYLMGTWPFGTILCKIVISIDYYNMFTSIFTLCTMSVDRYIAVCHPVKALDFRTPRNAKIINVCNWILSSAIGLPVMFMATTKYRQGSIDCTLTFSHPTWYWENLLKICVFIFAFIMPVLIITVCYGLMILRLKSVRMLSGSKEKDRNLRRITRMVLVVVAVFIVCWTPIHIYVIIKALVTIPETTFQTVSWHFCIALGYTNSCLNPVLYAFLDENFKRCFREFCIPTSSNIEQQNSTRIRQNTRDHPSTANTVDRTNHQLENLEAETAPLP
# Sequence of Opioid receptors; mu & delta (P41143 whole entry, looked up): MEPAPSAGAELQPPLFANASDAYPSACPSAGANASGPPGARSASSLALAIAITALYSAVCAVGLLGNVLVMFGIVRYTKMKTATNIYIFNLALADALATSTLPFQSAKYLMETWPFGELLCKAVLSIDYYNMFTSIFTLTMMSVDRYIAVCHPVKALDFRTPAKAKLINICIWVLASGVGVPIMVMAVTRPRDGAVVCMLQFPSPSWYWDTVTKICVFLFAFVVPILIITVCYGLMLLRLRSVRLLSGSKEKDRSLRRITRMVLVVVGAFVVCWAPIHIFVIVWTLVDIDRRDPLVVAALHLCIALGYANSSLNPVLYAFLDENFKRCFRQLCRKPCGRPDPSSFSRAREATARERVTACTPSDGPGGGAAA
# Sequence of Mu-type opioid receptor (P97266 whole entry): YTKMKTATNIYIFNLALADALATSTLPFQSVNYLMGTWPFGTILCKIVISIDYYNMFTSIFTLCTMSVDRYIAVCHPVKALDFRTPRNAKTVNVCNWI
Structure (SMILES),Ki [1],Ki [2],Selectivity ratio [3]
O=C1/C(=C\c2ccc(-c3ccccc3)cc2)C[C@@]2(O)[C@H]3Cc4ccc(O)c5c4C2(CCN3CC2CC2)[C@H]1O5,210 nM,400 nM,4.2
O=C1/C(=C/c2ccc3ccccc3c2)C[C@@]2(O)[C@H]3Cc4ccc(O)c5c4C2(CCN3CC2CC2)[C@H]1O5,23 nM,74 nM,0.6
O=C1/C(=C\c2cccc3ccccc23)C[C@@]2(O)[C@H]3Cc4ccc(O)c5c4C2(CCN3CC2CC2)[C@H]1O5,11 nM,37 nM,15
O=C1/C(=C/c2cccc3ccccc23)C[C@@]2(O)[C@H]3Cc4ccc(O)c5c4C2(CCN3CC2CC2)[C@H]1O5,36 nM,120 nM,7.5
O=C1/C(=C/c2c3ccccc3cc3ccccc23)C[C@@]2(O)[C@H]3Cc4ccc(O)c5c4C2(CCN3CC2CC2)[C@H]1O5,110 nM,170 nM,6.4
O=C1/C(=C\c2ccccc2)C[C@@]2(O)[C@H]3Cc4ccc(O)c5c4[C@@]2(CCN3CC2CC2)[C@H]1O5,33 nM,34 nM,8.6
O=C1/C(=C/c2ccccc2)C[C@@]2(O)[C@H]3Cc4ccc(O)c5c4[C@@]2(CCN3CC2CC2)[C@H]1O5 [BNTX],26 nM,48 nM,4
CC(C)CN1CCC23c4c5ccc(O)c4O[C@H]2C(=O)/C(=C\c2ccc4ccccc4c2)C[C@@]3(O)[C@H]1C5,–,–,3
O=C1/C(=C\c2c3ccccc3cc3ccccc23)C[C@@]2(O)[C@H]3Cc4ccc(O)c5c4C2(CCN3CC2CC2)[C@H]1O5,34 nM,100 nM,14
O=C1/C(=C/c2ccc(-c3ccccc3)cc2)C[C@@]2(O)[C@H]3Cc4ccc(O)c5c4C2(CCN3CC2CC2)[C@H]1O5,50 nM,190 nM,0.6
